Among the data in the RNAGym collection of RNA variant scans (doi:10.1126/science.aae0568) are yeast fitness values, retold here.

B1: tRNA (parent)
chain: GUUCCGUUGGCGUAAUGGUAACGCGUCUCCCUCCUAAGGAGAAGACUGCGGGUUCGAGUCCCGUACGGAACG

Fewer inactive variants are shown than the library holds.

The data set covers variants of B1. The experiment in a line: yeast fitness relative to wild type (ratio to wild type); higher = fitter; tRNA-Arg(CCU), competitive growth, 37 C, YPD. In a few lines: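 For this measurement, the tRNA-Arg(CCU) gene was varied by chemical synthesis at a 3% per-site mutation rate across 69 sites, and each variant was placed at the native genomic locus in Saccharomyces cerevisiae. The pooled strains went through a 24-hour competition in YPD at 37°C in six parallel replicates, with amplicons from start and end populations read by 100-nucleotide paired-end sequencing. Darwinian fitness relative to wild type followed from the change in each genotype's frequency. Genotypes needed ≥ 100 starting reads, and estimates < 0.5 were set to 0.5.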
As to GUUCCGUUGGCGUAAUGGUAACGCGUCUCUCCCCUAAGGAGAAGACUGCGGGUUCGAGUCCCGUACGGAACG [C30U U32C], the yeast fitness is 0.924.

For the variant GUUCCGUUGGCGUAAUGGUAACGCGUCUCUCUCCAAGCGAGAAGACAGCGGGUUCGAGUCCCGUACGGAACG [C30U U35A A37G G38C U47A], the yeast fitness is at most 0.5.

As for GUUCCGUUGGCGUAAUGGUAACGCGUCUCUCACCUUUGGAGAAGACUGCGGGUUCGAGUCCUAUACGGAACG [C30U U32A A36U A37U C62U G63A], the yeast fitness was at most 0.5.

As to GUUCCGUUGGCGUAAUGGUAACGCGUCUCUCUCCUAAGAAGAAGACUGCGGGUUCGAGUCGGGUACGGAACG [C30U G39A C61G C62G], the yeast fitness is at most 0.5.

As for GUUCCGUUGGCGUAAUGGUAACGCGUCUCUCUCCUAAGGAGAAGACUGCGGGUUCGAGUCCCGUACGACACG [C30U G68A A69C], the yeast fitness came out at 0.544.

GUUCCGUUGGCGUAAUGGUAACGCGUCUCUCUCCUAAGGAGAAGACUGCGGGUUCAAGUCCCGUACCGAACG [C30U G56A G67C]: the yeast fitness turned out to be 0.603.

In the case of GUUCCGUUGGCGUAAUGGUAACGCGUCUCUCUCCUAAGGAGAAGACUGCGCGUUCGAAUCCCGUACGGAACG [C30U G51C G58A], the yeast fitness was at most 0.5.

GUUCCGUUGGCGUAAUGGUAACGCGUCUCUCUCCUAAGGAGAAGACUGCGGGUUCGAGUCCCGUACGAAUCG [C30U G68A A70U]: the yeast fitness amounted to 0.577.

In the case of GUUCCGUUGGCGUAAUGGUAACGCGUCUCUCUCCUAAGGAGAAGACUGCGGGUUCGAGUCCCCUACGGAACG [C30U G63C], the yeast fitness worked out at 0.757.

On to GUUCCGUUGGCGUAAUGGUAACGCGUCUCUCUCCUAAGGAGAAGACUGCGGGUUCGAGUCCCAUACGGAACG [C30U G63A], for which the yeast fitness was 0.729.

On to GUUCCGUUGGCGUAAUGGUAACGCGUCUCUCUCCUAAGGAGAAGACAGCGGGUUCGAGUCCCGUACCAAACG [C30U U47A G67C G68A], for which the yeast fitness was at most 0.5.

With GUUCCGUUGGCGUAAUGGUAACGCGUCUCUCACCUAAGGAGAAGACUGCGGGUACGAGUCCCGUACGGAACG [C30U U32A U54A], the yeast fitness was 0.536.

Take GUUCCGUUGGCGUAAUGGUAACGCGUCUCUCUCCUAAGGAGAAGACUGCGGGUUCGAGUCCCGUACGUAACG [C30U G68U]: the yeast fitness came out at 0.923.

In the case of GUUCCGUUGGCGUAAUGGUAACGCGUCUCUCUCCUAAGGAGAAGACUGCGGGUUCGAGUCCCGUACGAAACG [C30U G68A], the yeast fitness was found to be 0.744.

In the case of GUUCCGUUGGCGUAAUGGUAACGCGUCUCUCUCCUAACGAGAAGACUGCGGGUUCGAAUCACGUACGGAACG [C30U G38C G58A C61A], the yeast fitness was at most 0.5.

In the case of GUUCCGUUGGCGUAAUGGUAACGCGUCUCUCUCCUAAGGAGAAGACUGCGGAUCCGAGUCCCGUACGGAACG [C30U G52A U54C], the yeast fitness is at most 0.5.

Turning to GUUCCGUUGGCGUAAUGGUAACGCGUCUCUCUCCUAAGGAGAAGACUGCCGGUUCGAGUCCCGUACGGAGCG [C30U G50C A70G], the yeast fitness is at most 0.5.

With GUUCCGUUGGCGUAAUGGUAACGCGUCUCUCUCCUAAGGAGAAGACUGCGCGUUCGAGUCCCGUACAGAACG [C30U G51C G67A], the yeast fitness was at most 0.5.

With GUUCCGUUGGCGUAAUGGUAACGCGUCUCUCUCCUAAGGAGAAGACUGCGGGUUCGAGUCCCGCACGGAACG [C30U U64C], the yeast fitness was 0.902.

Consider GUUCCGUUGGCGUAAUGGUAACGCGUCUCUCUCCUAAGGACAAGACUGCGGGUUCGAGUCCCGUACGGAACG [C30U G41C], for which the yeast fitness was found to be 0.651.

Take GUUCCGUUGGCGUAAUGGUAACGCGUCUCUCUCCUAAGGAAAAGACUGCGGGUUCGAGUCCCGUACGGAACG [C30U G41A]: the yeast fitness amounted to 0.842.

Regarding GUUCCGUUGGCGUAAUGGUAACGCGUCUCUCUCCUAAGGAGAAGACAGCGGGUUCGAGAUCGGUAUGGAACG [C30U U47A U59A C60U C62G C66U], the yeast fitness was at most 0.5.

GUUCCGUUGGCGUAAUGGUAACGCGUCUCUCUCCUAAGGAGAACACUGCGAGUUCGAGUCUCGUACGGAACG [C30U G44C G51A C61U]: the yeast fitness is at most 0.5.

In the case of GUUCCGUUGGCGUAAUGGUAACGCGUCUCCAUCCUCAGGAGAAAACUGCGGGUUCGUGUCCCGUAAGGAACG [C31A A36C G44A A57U C66A], the yeast fitness is at most 0.5.

For the variant GUUCCGUUGGCGUAAUGGUAACGCGUCUCCAUCCUAAGGAGAAGACUGCGGGUUCGAGUCCCGUACGGAACG [C31A], the yeast fitness was found to be 0.848.

Regarding GUUCCGUUGGCGUAAUGGUAACGCGUCUCUCUCCCAAGGAGACGACUGCGGGUUCGAGUCCCGUACUGAACG [C30U U35C A43C G67U], the yeast fitness was at most 0.5.

In the case of GUUCCGUUGGCGUAAUGGUAACGCGUCUCUCGCCUAGGGAGAAGACUGCGGGUUCGAGUCCCGUACGGAACG [C30U U32G A37G], the yeast fitness was at most 0.5.

Turning to GUUCCGUUGGCGUAAUGGUAACGCGUCUCUCUCCUAAGGAGAAGACUGCGGAUUCGAGUCCCGUACGCAACG [C30U G52A G68C], the yeast fitness is at most 0.5.

Turning to GUUCCGUUGGCGUAAUGGUAACGCGUCUCUCUCCCAAGGAGAAGACUGCGUGUUCGAGUCUCGUACGGAACG [C30U U35C G51U C61U], the yeast fitness was at most 0.5.

As for GUUCCGUUGGCGUAAUGGUAACGCGUCUCUCUCCUAAGGAGAACACUGCGGGUUCGAGUCCCGUUCGGAACG [C30U G44C A65U], the yeast fitness is at most 0.5.

Turning to GUUCCGUUGGCGUAAUGGUAACGCGUCUCUCUCCUAAGGACAAGACUGCGGGUUCGAGUCCCGUACGGUACG [C30U G41C A69U], the yeast fitness is at most 0.5.

Take GUUCCGUUGGCGUAAUGGUAACGCGUCUCUCUCCUAAAGAGAAGACUGCGGGUUCGAGUGCCGUACGGAACG [C30U G38A C60G]: the yeast fitness turned out to be 0.537.

GUUCCGUUGGCGUAAUGGUAACGCGUCUCUCUCCUAAGGACAAGACUGCGGGUUCGAGUCCCGUACGGAUCG [C30U G41C A70U]: the yeast fitness worked out at 0.567.

Turning to GUUCCGUUGGCGUAAUGGUAACGCGUCUCUCUCCUAAGGAGAAGACUGCGAGUUCGAGUCCCGUACGGAACG [C30U G51A], the yeast fitness is 0.7.

For the variant GUUCCGUUGGCGUAAUGGUAACGCGUCUCUCUCCUAAGGAGAAGACUGCGCGUUCGAGUCCCGUACGGAACG [C30U G51C], the yeast fitness was found to be 0.535.

In the case of GUUCCGUUGGCGUAAUGGUAACGCGUCUCUCUCCUAAGGAGAAGACUGCGGGUACGAGUCCCGUACGUAACG [C30U U54A G68U], the yeast fitness was at most 0.5.

On to GUUCCGUUGGCGUAAUGGUAACGCGUCUCUCUCCUAAGAAGAAGACUGCGGGUUCGAGUCCCGUACGGAACG [C30U G39A], for which the yeast fitness turned out to be 0.897.

In the case of GUUCCGUUGGCGUAAUGGUAACGCGUCUCUCUCCUAAGGAGAAGACUGCGGGUCCGAGUCCCGUACGGAACG [C30U U54C], the yeast fitness was found to be 0.805.
